Results published in ChEMBL document CHEMBL5338714, “Design, synthesis and biological evaluation of biphenyl-benzamides as potent FtsZ inhibitors” (Eur J Med Chem, 2022).
Converted amounts (≈) assume the structure as drawn. The source made the active and inactive calls. The rule behind the calls is not given here.

What was measured:
[1] = Metabolic stability in rat liver microsomes assessed as compound remaining preincubated for 5 mins followed by NADPH addition measured after 5 mins by LC/MS analysis; format: ADME, Microsome; conditions: time 10 min, read-out: Stability
Outline: (§1)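 Liver microsomes (final protein 0.75 mg/mL) with compound in 100 mM phosphate buffer pH 7.4, preincubated 5 min at 37 °C. Reaction started with NADPH regeneration system, stopped at 5, 15, 30 and 45 min with acetonitrile containing internal standard. Percent remaining measured by LC/MS, with ketanserin as reference; variation given as RSD of area ratio.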

[2] = Metabolic stability in rat liver microsomes assessed as half life preincubated for 5 mins followed by NADPH addition measured upto 45 mins by LC/MS analysis; format: ADME, Microsome; conditions: time < 50 min
Outline: (§2)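 Liver microsomes at 0.75 mg/mL final protein, with test article and NADPH regeneration system (6 mM) in 100 mM phosphate buffer, pH 7.4. Preincubated 5 min at 37 °C, then started with NADPH. Quenched with acetonitrile containing internal standard at 5, 15, 30 and 45 min, centrifuged, and percent remaining measured by LC/MS. Ketanserin served as reference.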

Bacillus subtilis [3] = experiment: Antibacterial activity against Bacillus subtilis MG27 assessed as bacterial growth inhibition incubated for 18 hrs by CLSI based broth microdilution method; format: functional
Outline: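 CLSI broth microdilution. Log-phase bacteria in Mueller Hinton broth added to 2-fold serial dilutions spanning 128 to 0.25 or 2 to 0.004 µg/mL. Incubated aerobically for 18 h at 37 °C, then OD600 read. MIC is the lowest concentration giving ≥90% growth inhibition; three independent assays.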

[4] = Metabolic stability in rat liver microsomes assessed as compound remaining preincubated for 5 mins followed by NADPH addition measured after 15 mins by LC/MS analysis; format: ADME, Microsome; conditions: time 20 min, read-out: Stability; outline: as §1
[5] = Metabolic stability in mouse liver microsomes assessed as compound remaining preincubated for 5 mins followed by NADPH addition measured after 15 mins by LC/MS analysis; format: ADME, Microsome; conditions: time 20 min, read-out: Stability; outline: as §1
[6] = Metabolic stability in rat liver microsomes assessed as compound remaining preincubated for 5 mins followed by NADPH addition measured after 45 mins by LC/MS analysis; format: ADME, Microsome; conditions: time 50 min, read-out: Stability; outline: as §1
[7] = Metabolic stability in human liver microsomes assessed as compound remaining preincubated for 5 mins followed by NADPH addition measured after 5 mins by LC/MS analysis; format: ADME, Microsome; conditions: time 10 min, read-out: Stability; outline: as §1
[8] = Metabolic stability in human liver microsomes assessed as half life preincubated for 5 mins followed by NADPH addition measured upto 45 mins by LC/MS analysis; format: ADME, Microsome; conditions: time < 50 min; outline: as §2
Pseudomonas aeruginosa = experiment: Antibacterial activity against Pseudomonas aeruginosa 15690 assessed as bacterial growth inhibition incubated for 18 hrs by CLSI based broth microdilution method; format: functional
Outline: (§3)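 Broth microdilution to CLSI guidelines. Log-phase bacteria grown in Mueller Hinton broth, diluted, then exposed to 2-fold serial dilutions of compound (128 to 0.25 µg/mL or 2 to 0.004 µg/mL). Incubated aerobically 18 h at 37 °C. Growth read as OD600. MIC = lowest concentration giving ≥90% growth inhibition. Three independent assays.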

[9] = Selectivity index, ratio of CC50 for African green monkey Vero cells to MIC for Bacillus subtilis ATCC9372; format: toxicity, cell-based; conditions: read-out: Selectivity Index
Outline: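 CC50 in Vero cells (72 h Alamar blue) divided by broth microdilution MIC against B. subtilis ATCC9372.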

[10] = Metabolic stability in human liver microsomes assessed as compound remaining preincubated for 5 mins followed by NADPH addition measured after 30 mins by LC/MS analysis; format: ADME, Microsome; conditions: time 35 min, read-out: Stability; outline: as §1
[11] = AUC (0 to infinity) in ICR mouse at 5 mg/kg, po measured for 0.25 to 24 hrs by LC-MS/MS analysis; format: ADME, organism-based; design: time upper 24 hrs, time lower 0.25 hrs, dose 5 mg/kg, route po; conditions: in vivo
Outline: (§4)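 Male ICR mice dosed orally with a solution of 5% DMSO, 4% ethanol, 5% Cremophor EL and 86% water. Blood collected at 15, 30 min, 1, 2, 4, 6, 8 and 24 h; plasma stored at -20 °C. Plasma levels measured by LC-MS/MS; parameters by non-compartmental analysis, with bioavailability relative to the 1 mg/kg iv dose.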

[12] = AUC (0 to infinity) in ICR mouse at 1 mg/kg, iv measured for 0.08 to 24 hrs by LC-MS/MS analysis; format: ADME, organism-based; design: dose 1 mg/kg, time upper 24 hrs, time lower 0.08 hrs, route iv; conditions: in vivo
Outline: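 Male ICR mice, single intravenous dose formulated in 5% DMSO, 4% ethanol, 5% Cremophor EL, 86% water. Blood sampled at 5, 15, 30 min, 1, 2, 4, 8 and 24 h; plasma stored at -20 °C. Compound quantified by LC-MS/MS, with parameters from non-compartmental analysis.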

[13] = AUC (0 to t) in ICR mouse at 5 mg/kg, po measured for 0.25 to 24 hrs by LC-MS/MS analysis; format: ADME, organism-based; design: time lower 0.25 hrs, dose 5 mg/kg, time upper 24 hrs, route po; conditions: in vivo; outline: as §4
Klebsiella pneumoniae = experiment: Antibacterial activity against Klebsiella pneumoniae 14578 assessed as bacterial growth inhibition incubated for 18 hrs by CLSI based broth microdilution method; format: functional; outline: as §3
Staphylococcus aureus [14] = experiment: Antibacterial activity against Staphylococcus aureus ATCC25923 infected in ICR mouse assessed as reduction in bacterial burden in plasma at 25 mg/kg, ip by colony forming unit assay; format: functional, organism-based
[15] = Metabolic stability in human liver microsomes assessed as intrinsic clearance preincubated for 5 mins followed by NADPH addition measured upto 45 mins by LC/MS analysis; format: ADME, Microsome; conditions: time < 50 min, read-out: CLH; outline: as §2
[16] = Metabolic stability in mouse liver microsomes assessed as half life preincubated for 5 mins followed by NADPH addition measured upto 45 mins by LC/MS analysis; format: ADME, Microsome; conditions: time < 50 min; outline: as §2
Bacillus subtilis [17] = experiment: Induction of morphological changes in Bacillus subtilis ATCC9372 assessed as increase in cell length at MIC incubated for 3 hrs by microscopic analysis (reference value: 10 um); format: functional
Staphylococcus aureus [18] = experiment: Antibacterial activity against methicillin-resistant Staphylococcus aureus shhsE1 assessed as bacterial growth inhibition incubated for 18 hrs by CLSI based broth microdilution method; format: functional; outline: as §3
[19] = Metabolic stability in mouse liver microsomes assessed as compound remaining preincubated for 5 mins followed by NADPH addition measured after 45 mins by LC/MS analysis; format: ADME, Microsome; conditions: time 50 min, read-out: Stability; outline: as §1
Staphylococcus aureus [20] = experiment: Antibacterial activity against ampicillin/kanamycin-resistant Staphylococcus aureus 6917 assessed as bacterial growth inhibition incubated for 18 hrs by CLSI based broth microdilution method; format: functional; outline: as §3
Staphylococcus aureus [21] = experiment: Antibacterial activity against Staphylococcus aureus ATCC25923 assessed as bacterial growth inhibition at 1 to 8 times MIC measured after 12 hrs by time kill curve assay relative to control; format: functional
Outline: (§5)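 Time-kill: log-phase cultures diluted to about 10^6 CFU/mL in MHB with compound at 1×, 2×, 4× or 8× MIC (vancomycin at 2× MIC), shaken at 37 °C. Samples taken at 3, 6, 12 and 24 h, serially diluted and plated on LB agar. Colonies counted after 24 h at 37 °C; detection limit 10^3 CFU/mL.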

[22] = Tmax in ICR mouse at 5 mg/kg, po measured for 0.25 to 24 hrs by LC-MS/MS analysis; format: ADME, organism-based; conditions: in vivo, time 0.25-24 hrs; outline: as §4
Staphylococcus aureus [23] = experiment: Antibacterial activity against Staphylococcus aureus ATCC25923 assessed as reduction in bacterial count at 4 times MIC measured for 3 hrs by time kill curve assay; format: functional, organism-based; outline: as §5

Cc1cc(Cl)ccc1-c1cccc(COc2ccc(F)c(C(N)=O)c2F)c1
remaining at 5 min [1]: 73.7% | half-life [2]: 13.6 min | MIC (Bacillus subtilis [3]): 0.031 µg/mL (≈ 0.0799 µM) | remaining at 0.25 h [4]: 39% | remaining at 0.25 h [5]: 11.9% | remaining at 0.75 h [6]: 10% | remaining at 5 min [7]: 97.1% | half-life [8]: 112 min | MIC (Pseudomonas aeruginosa): > 128 µg/mL | selectivity ratio [9]: > 645 | remaining at 0.5 h [10]: 83.4% | AUC(0-inf) [11]: 559 ng·h/mL | AUC(0-inf) [12]: 179 ng·h/mL | AUC(0-t) [13]: 544 ng·h/mL | MIC (Klebsiella pneumoniae): > 128 µg/mL | Activity (Staphylococcus aureus [14]): Active | CLint scaled [15]: 15.5 mL/min/kg | half-life [16]: 5.09 min | Activity (Bacillus subtilis [17]): >60 um | MIC (Staphylococcus aureus [18]): 0.125 µg/mL (≈ 0.322 µM) | remaining at 0.75 h [19]: 0.46% | MIC (Staphylococcus aureus [20]): 0.125 µg/mL (≈ 0.322 µM) | inhibition (INH) (Staphylococcus aureus [21]): 100% | Tmax [22]: 30 min | Activity (Staphylococcus aureus [23]): Active
